The values that follow come from the array DNA melting data of Ke et al. (doi:10.1101/2024.01.08.574731).

Data set [1] in a line: folding enthalpy; higher = less favourable; fluorescence melt of hairpins on a sequencing array, two-state fit. Particulars: sodium 0.088 M. The method, boiled down: (§1)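 Melting temperature and folding enthalpy were obtained by bootstrapped two-state fitting. Fits used Cy3 fluorescence of library hairpins with annealed Cy3 and quencher oligos on a sequenced MiSeq flow cell, imaged in 50 mM Na-HEPES pH 8.0, 25 mM NaCl in 2.5 °C steps up to 60 °C and normalised to pre-quench Cy3 and control constructs. Four replicates were combined by inverse-variance weighting, and fitted temperatures were raised by 9.35 °C to match UV melts.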

The nature of data set [2]: melting temperature; fluorescence melt of hairpins on a sequencing array, two-state fit, raised by 9.35 °C to match UV melts. The following applies: sodium 0.088 M. A digest of the protocol:
as §1

Take GCTCGCACGAAAGTGAGC (((..(((....)))))): in data set [1], the folding enthalpy is -21.2 kcal/mol. Further, in data set [2], the Tm was 49.6 °C.

Regarding GCTCGCCCGAAAGGGAGC (((..(((....)))))), the folding enthalpy in data set [1] was -16.8 kcal/mol. For the same sequence, in data set [2], the Tm was 48.4 °C.

Turning to GCTCGCGAAAGCGATAGC ((((((....)))..))), the folding enthalpy in data set [1] is -14.4 kcal/mol. For the same sequence, the Tm in data set [2] is 50.3 °C.

Take GCTCGCGAAAGCGCAGC ((((((....))).))): the folding enthalpy in data set [1] is -19.6 kcal/mol. The Tm in data set [2] worked out at 54.4 °C.

GCTCGCGAAAGCGGAGC ((((((....))).))): the folding enthalpy in data set [1] was -22.9 kcal/mol. The Tm in data set [2] stood at 67.9 °C.

With GCTCGCGAAAGCGGTAGC ((((((....)))..))), the folding enthalpy in data set [1] was -15.4 kcal/mol. The Tm in data set [2] is 51 °C.

As for GCTCGCGGAAACGCGAAC (.(((((....))))).), in data set [1], the folding enthalpy was -11.3 kcal/mol. Moreover, the Tm in data set [2] was found to be 48.9 °C.

With GCTCGGCCGAAAGGCAGC (((..(((....)))))), the folding enthalpy in data set [1] is -8.78 kcal/mol. Also, the Tm in data set [2] was found to be 55.6 °C.

As for GCTCGGCGAAAGCCAGC (((.(((....)))))), in data set [1], the folding enthalpy is -17.4 kcal/mol. The Tm in data set [2] was 62.9 °C.

On to GCTCGGCGAAAGCCATGC ((..(((....)))..)), for which the folding enthalpy in data set [1] is -10.7 kcal/mol. The Tm in data set [2] was determined as 49.8 °C.

In the case of GCTCGGCGAAAGCCTTGC ((..(((....)))..)), in data set [1], the folding enthalpy is -11.4 kcal/mol. In addition, in data set [2], the Tm is 50.2 °C.

In the case of GCTCGGCGAAAGCGGGGC ((.(.((....)).).)), in data set [1], the folding enthalpy was -20.6 kcal/mol. Also, the Tm in data set [2] is 61.1 °C.

Regarding GCTCGGCGAAAGCGGTGC ((.(.((....)).).)), in data set [1], the folding enthalpy was -13 kcal/mol. Moreover, the Tm in data set [2] was found to be 57.6 °C.

With GCTCGGCGAAAGCGTAGC (((..((....))..))), the folding enthalpy in data set [1] was -12.9 kcal/mol. Moreover, the Tm in data set [2] was 39.3 °C.

For the sequence GCTCGGCGAAAGCTGCGC ((.(.((....)).).)), the folding enthalpy in data set [1] is -17.4 kcal/mol. Also, the Tm in data set [2] came to 56.2 °C.

For GCTCGGCGAAAGCTGTGC ((.(.((....)).).)), the folding enthalpy in data set [1] is -15.4 kcal/mol. Further, the Tm in data set [2] amounted to 60.2 °C.

Turning to GCTCGGGGAAACTCGGGC ((.((.(....).)).)), the folding enthalpy in data set [1] is -26 kcal/mol. Also, the Tm in data set [2] was 46.6 °C.

On to GCTCGGTCGAAAGACAGC (((..(((....)))))), for which the folding enthalpy in data set [1] is -12.3 kcal/mol. The Tm in data set [2] amounted to 41.2 °C.

For the sequence GCTCGTCGAAAGACAAGC (((.(((....))).))), the folding enthalpy in data set [1] was -24.7 kcal/mol. Further, in data set [2], the Tm came out at 49.5 °C.

Take GCTCTAGAAATAGAGC ((((((....)))))): in data set [1], the folding enthalpy was -34.1 kcal/mol. The Tm in data set [2] stood at 50.9 °C.

For GCTCTCGAAAGAGAGAGC ((((((....)))..))), in data set [1], the folding enthalpy was -19.5 kcal/mol. The Tm in data set [2] came out at 57.2 °C.

Take GCTCTCGAAAGAGCAGC ((((((....))).))): in data set [1], the folding enthalpy was -15.4 kcal/mol. Further, the Tm in data set [2] is 48.2 °C.

For the sequence GCTCTCGAAAGAGCGAGC ((((((....)))..))), the folding enthalpy in data set [1] was -15.1 kcal/mol. Besides, the Tm in data set [2] came to 49.3 °C.

With GCTCTCGAAAGAGGAGC ((((((....))).))), in data set [1], the folding enthalpy is -29.2 kcal/mol. The Tm in data set [2] stood at 50.6 °C.

GCTCTCGAAAGAGGCAGC ((((((....)))..))): the folding enthalpy in data set [1] was -15.5 kcal/mol. Further, the Tm in data set [2] worked out at 42.3 °C.

With GCTCTCGGAAACGAAAGC (((.(((....))).))), the folding enthalpy in data set [1] is -28.5 kcal/mol. Besides, the Tm in data set [2] came to 39.4 °C.

As to GCTCTGACGAAAGTCAGC (((..(((....)))))), in data set [1], the folding enthalpy is -7.47 kcal/mol. In data set [2], the Tm is 31.3 °C.

As to GCTCTGCGAAAGCATGGC ((..(((....)))..)), the folding enthalpy in data set [1] is -19.6 kcal/mol. Besides, the Tm in data set [2] was 40.1 °C.

Take GCTCTGCGAAAGCGGCGC ((.(.((....)).).)): the folding enthalpy in data set [1] was -17.2 kcal/mol. Besides, in data set [2], the Tm was 50.5 °C.

For the sequence GCTCTGCGAAAGCTGCGC ((.(.((....)).).)), in data set [1], the folding enthalpy is -18.4 kcal/mol. Further, the Tm in data set [2] came out at 44.2 °C.

On to GCTCTGCGAAAGCTGGGC ((.(.((....)).).)), for which the folding enthalpy in data set [1] is -21.4 kcal/mol. Also, the Tm in data set [2] was determined as 54.3 °C.

Regarding GCTCTGGAAACAGAGC ((((((....)))))), in data set [1], the folding enthalpy was -37.3 kcal/mol. Further, the Tm in data set [2] turned out to be 62.2 °C.

GCTCTGGGAAACCAAAGC (((.(((....))).))): the folding enthalpy in data set [1] is -23.7 kcal/mol. In addition, the Tm in data set [2] amounted to 35.5 °C.

On to GCTCTGGGAAACCGGAGC ((((.((....)).)))), for which the folding enthalpy in data set [1] was -52.9 kcal/mol. In addition, the Tm in data set [2] came to 57.2 °C.

Take GCTCTGGGAAACTAGGGC ((.((.(....).)).)): in data set [1], the folding enthalpy was -27.7 kcal/mol. The Tm in data set [2] turned out to be 36.5 °C.

As for GCTCTGTCGAAAGACAGC (((..(((....)))))), the folding enthalpy in data set [1] is -8.62 kcal/mol. The Tm in data set [2] turned out to be 36.5 °C.

Consider GCTCTTCGAAAGAAAGC (((.(((....)))))), for which the folding enthalpy in data set [1] was -20.6 kcal/mol. Also, the Tm in data set [2] amounted to 36.1 °C.

Turning to GCTCTTGGAAACAAGAAC (.(((((....))))).), the folding enthalpy in data set [1] was -16.3 kcal/mol. Further, the Tm in data set [2] was determined as 31.4 °C.

On to GCTGAACGAAAGTTAAGC (((.(((....))).))), for which the folding enthalpy in data set [1] is -31.4 kcal/mol. Further, the Tm in data set [2] was determined as 50.6 °C.

Turning to GCTGAACGAAAGTTGAGC (((.(((....))).))), in data set [1], the folding enthalpy is -31.4 kcal/mol. Moreover, the Tm in data set [2] was found to be 48.7 °C.

For the sequence GCTGACGAAAGTCAAAGC ((((((....)))..))), the folding enthalpy in data set [1] was -17.9 kcal/mol. For the same sequence, in data set [2], the Tm worked out at 48.7 °C.

For GCTGACGAAAGTCAAGC ((((((....))).))), the folding enthalpy in data set [1] is -28.8 kcal/mol. The Tm in data set [2] was determined as 56.3 °C.

As for GCTGACGAAAGTCATAGC ((((((....)))..))), the folding enthalpy in data set [1] was -15.9 kcal/mol. The Tm in data set [2] stood at 47.1 °C.

As to GCTGACGAAAGTCGGAGC ((((((....)))..))), in data set [1], the folding enthalpy is -16.5 kcal/mol. Besides, the Tm in data set [2] is 45.7 °C.

Regarding GCTGACGAAAGTCGTAGC ((((((....)))..))), in data set [1], the folding enthalpy is -21.6 kcal/mol. In addition, the Tm in data set [2] worked out at 47.1 °C.

In the case of GCTGACGAAAGTCTAAGC ((((((....)))..))), the folding enthalpy in data set [1] is -19.1 kcal/mol. Also, in data set [2], the Tm was found to be 47.1 °C.

Regarding GCTGACGCGAAAGCGAGC (((..(((....)))))), the folding enthalpy in data set [1] was -13.9 kcal/mol. Also, the Tm in data set [2] was determined as 47.1 °C.

For the sequence GCTGACGGAAACATCAGC (((((.(....).))))), the folding enthalpy in data set [1] is -35.1 kcal/mol. Besides, in data set [2], the Tm turned out to be 44.3 °C.

As for GCTGACGGAAACGCCAAC (.((.((....)).)).), the folding enthalpy in data set [1] is -14.1 kcal/mol. In addition, the Tm in data set [2] turned out to be 25.9 °C.

For GCTGACTCGAAAGAGAGC (((..(((....)))))), in data set [1], the folding enthalpy is -14.6 kcal/mol. For the same sequence, the Tm in data set [2] amounted to 31.6 °C.

Consider GCTGAGCGAAAGCACGGC ((.(.((....)).).)), for which, in data set [1], the folding enthalpy is -21.5 kcal/mol. Further, the Tm in data set [2] turned out to be 56.8 °C.

For the sequence GCTGAGCGAAAGCATAGC (((..((....))..))), the folding enthalpy in data set [1] was -18.9 kcal/mol. In data set [2], the Tm was 50 °C.

With GCTGAGCGAAAGCTGTGC ((..(((....)))..)), the folding enthalpy in data set [1] is -17.8 kcal/mol. In data set [2], the Tm is 45.5 °C.

GCTGAGGCGAAAGCCAGC (((..(((....)))))): the folding enthalpy in data set [1] was -22.3 kcal/mol. Further, the Tm in data set [2] was 52.8 °C.

Consider GCTGAGGGAAACCTCAAC (.(((((....))))).), for which the folding enthalpy in data set [1] is -18.9 kcal/mol. The Tm in data set [2] amounted to 36.6 °C.
